These results are taken from ChEMBL document CHEMBL4229342, “Synthesis of novel proxyphylline derivatives with dual Anti-Candida albicans and anticancer activity” (Eur J Med Chem, 2018).

One test has as its system CCRF-CEM. Description: Antiproliferative activity against human CCRF-CEM cells after 72 hrs by MTT assay. It is filed as functional, cell-based. The essentials:
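EC50 was derived from a repeat 72 h MTT assay in CCRF-CEM or MCF-7 cells. It is the concentration killing 50% of tumour cells compared with control cells incubated without inhibitor in 0.5% DMSO.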

The subject of test [1] is Candida albicans. The experiment in a line: Ratio of MFC for fungicidal activity against Candida albicans ATCC 90028 assessed as reduction in cell viability in RPMI medium in presence of sorbitol to MFC for fungicidal activity against Candida albicans ATCC 90028 assessed as reduction in cell viability in RPMI medium in absence of sorbitol. It is filed as functional.
The subject of test [2] is Candida albicans. The experiment in a line: Fungicidal activity against Candida albicans ATCC 90028 assessed as reduction in cell viability in RPMI medium in presence of sorbitol. It is filed as functional.
Test [3] has as its system Candida albicans. Description: Induction of apoptosis in Candida albicans ATCC 90028 planktonic forms assessed as accumulation at subG1 phase at 4 to 16 ug/ml by ethidium bromide staining based gel electrophoresis and confocal laser scanning microscopy. It is filed as functional, organism-based.
The test system of test [4] is Candida albicans. Description: Inhibition of biofilm formation of Candida albicans ATCC 90028 at 20 uM […] by XTT assay. It is filed as functional. On the technique in general: Formazan colour is commonly taken as a measure of viable cells.
The subject of test [5] is Candida albicans. Description: Antifungal activity against Candida albicans ATCC 90028 infected in Galleria mellonella larvae infected with 20 uM compound pre-treated cell suspensions assessed as reduction in fungal cell nodules in dark for 144 hrs at 30 degC and measured every 24 hrs by hematoxylin and eosin staining-based light microscopic analysis. It is filed as functional, organism-based.

Test [6] relates to Candida albicans. The experiment in a line: Disruption of cell wall in Candida albicans SC5314 assessed as decrease in chitin level by measuring chitin mean staining index at 20 uM after 18 hrs by calcofluor white staining-based flow cytometric analysis (reference value: 496 +/- 51). It is filed as functional.
Test [7] concerns Candida albicans. The experiment in a line: Antifungal activity against Candida albicans ATCC 90028 infected in Galleria mellonella larvae infected with 20 uM compound pre-treated cell suspensions assessed as larvae survival incubated in dark for 144 hrs at 30 degC and measured every 24 hrs (reference value: 80%). It is filed as functional.
In test [8] the test system is Candida albicans. Description: Antifungal activity against Candida albicans ATCC 90028 infected in Galleria mellonella larvae infected with 31 uM compound pre-treated cell suspensions assessed as melanization incubated in dark for 144 hrs at 30 degC and measured every 24 hrs (reference value: 65%). It is filed as functional.
A short description of test [9]: In-vitro chitinolytic activity of the compound assessed as p-nitrophenyl release from N-acetyl-beta-D-glucosaminide at 248 uM by chitinolytic activity assay. It is filed as functional.
Test [10] has as its system Candida albicans. The experiment in a line: Inhibition of biofilm formation of Candida albicans ATCC 90028 up to 248 uM […] by XTT assay. It is filed as functional, organism-based.
The subject of test [11] is Candida albicans. Description: Antibiofilm activity in Candida albicans ATCC 90028 assessed as increase in chitin distribution within biofilm cells at 248 uM after 18 hrs by calcofluor white staining-based confocal laser scanning microscopic analysis. It is filed as functional, organism-based.

Active and inactive are the calls of the source.

As usually defined, the EC50 is the concentration needed to bring the measured effect to its halfway point. A word on the MFC: it is the smallest concentration meeting the test's criterion for killing the fungus. A word on the inhibition: it is the change of the read-out against control, counted positive when it falls. Take `CC(Cn1cnc2c1c(=O)n(C)c(=O)n2C)OCc1cn(CCCn2nc3c(Br)c(Br)c(Br)c(Br)c3n2)nn1` (configuration not stated): the EC50 in the test on CCRF-CEM came to 6.5 µM. For the same molecule, the Ratio in the test with Candida albicans [1] is 2. The MFC in the test with Candida albicans [2] came out at 10 µM. For the same molecule, in the test on Candida albicans [3], the outcome was inactive. Further, 20 µM produced 47% inhibition in the test on Candida albicans [4]. Further, the outcome in the test on Candida albicans [5] was Active. The Activity_index with Candida albicans [6] is given as 370. Besides, the survival at 20 µM in the test with Candida albicans [7] worked out at 100%.

In the case of `CC(CN1c2ccccc2Sc2ccccc21)OC(=O)OC(C)Cn1cnc2c1c(=O)n(C)c(=O)n2C` (configuration not stated), the results for the Activity (with Candida albicans [8]; in test [9]) were 5 - 15% and 0.01 to 0.03 µmol/min, respectively. Moreover, in the test on Candida albicans [10], the inhibition entry is “inactive”. Also, the result in the test on Candida albicans [11] was Active.
